OXTR ag = activates the human oxytocin receptor. P30559. CHO-OTR cells, Fluo-8 calcium fluorescence; normalized: DMSO 0%, oxytocin 100%. activation, % at 3 µM. 320,000 tested, 0.32% active;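 active means activation above the mean of all tested compounds plus 3 SD, cutoff set per screening run, cut at about 20% in these data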;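 further: peak over basal fluorescence ratio from a 100 s FLIPR kinetic read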
V1R ag counter = activates human V1a receptor in oxytocin agonist counter-screen; CHO-V1R cells, Fluo-8 calcium fluorescence, agonist mode; 0% DMSO, 100% 3 nM vasopressin; 320,000 tested, 0.25% active; AID 2797; activation, % at 3 µM; P37288;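 active means activation above the mean activation of all tested compounds plus 3 SD, per screening run, cut at about 20% in these data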;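 further: signal is peak over basal fluorescence ratio across a 100 second FLIPR read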
Target sequence (P37288 whole entry, looked up): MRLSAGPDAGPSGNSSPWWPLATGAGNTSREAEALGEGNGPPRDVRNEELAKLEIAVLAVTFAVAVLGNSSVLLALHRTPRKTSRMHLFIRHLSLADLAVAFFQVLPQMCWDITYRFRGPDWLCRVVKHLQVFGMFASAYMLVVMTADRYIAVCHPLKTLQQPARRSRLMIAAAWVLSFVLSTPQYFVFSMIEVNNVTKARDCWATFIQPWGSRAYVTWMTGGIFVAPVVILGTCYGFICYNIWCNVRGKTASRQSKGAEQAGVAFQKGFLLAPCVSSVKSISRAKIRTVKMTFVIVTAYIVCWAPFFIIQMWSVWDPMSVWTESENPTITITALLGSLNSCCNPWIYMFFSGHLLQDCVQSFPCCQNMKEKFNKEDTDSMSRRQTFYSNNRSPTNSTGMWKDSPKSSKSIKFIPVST
OX1R antag-1 = antagonists of human orexin 1 receptor (OX1R); O43613; 330,000 tested, 1.8% active; inhibition, % at 6.6 µM; OX1R-expressing cells, FRET antagonist read-out; in the data active means inhibition mostly above about 38%, no sharp cut-off; inactive means mostly below about 40%
OX1R antag-2 = human HCRTR1 antagonism; CHO/OX1R cells, Fluo-8 calcium fluorescence, orexin A; 330,000 tested, 0.43% active; O43613; inhibition, % at 5 µM;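 active means inhibition above its plate's threshold, mean inhibition of all tested compounds on the plate plus 3 SD, cut at about 37% in these data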
OXTR potentiator = potentiators of human oxytocin receptor; P30559; activation, % at 3 µM; CHO-OTR cells, Fluo-8 calcium fluorescence, potentiator mode; 0% = oxytocin EC15, 100% = EC100; 320,000 tested, 0.061% active;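 active means activation above that plate's cutoff, the mean activation of tested compounds plus 3 SD, cut at about 6.6% in these data, passing the limit was not always enough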
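Replication – single well per compound, singlicate · Assay system – CHO cell line stably expressing human OTR · Timing – 6 min pre-incubation, 100 s read · Measure – normalized max/min fluorescence ratio, % activation · Doses – 3.0 µM, one dose · Detection – Fluo-8 calcium dye fluorescence · Probe or stimulus – oxytocin near EC15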
CHO parental Ca = counter-screen for OX1R antagonists: effect in parental CHO cells. parental CHO-K1, ATP-induced calcium, Fluo-8 fluorescence. inhibition, % at 5.6 µM. 330,000 tested, 0.63% active. AID 463079;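 active means inhibition above that plate's mean sample inhibition plus 3 SD, cut at about 26% in these data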
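Material – parental CHO cells · Reagent – ATP stimulus · Compound – single nominal dose of 5.6 µM per compound · Detection – Fluo-8 fluorescence · Read-out basis – percent inhibition of calcium signal · Controls – ATP-challenged DMSO wells low, unchallenged DMSO wells high · Repeats – no replicates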
Of the large screens only hits and unclear results are named; the others gave an inactive call. This is a sample that favours compounds with a hit; in the whole collection about 2.7% have one here.

Cc1ccc(NC(=O)CSc2nnc(N)s2)cc1S(=O)(=O)N1CCOCC1	none
COc1ccc(NC(=O)CSc2nnc3ccc(-c4cccnc4)nn23)cc1	OX1R antag-1 63
CC(=O)c1ccc(Nc2cc(C)nc3nc(C)nn23)cc1	none
COc1ccccc1Nc1nc(N)nc(CN2CCOCC2)n1	none
C/C(=N\NC(=O)C1CC1)c1ccc(OC(F)F)cc1OC(F)F	none
CN1C(=O)c2ccc(N3CCCC3)cc2C1=O	none
c1ccc(CN(Cc2cccs2)C(c2cccs2)c2nnnn2C2CCCC2)cc1 (stereo unspecified)	CHO parental Ca 34
O=C(NC1=NCCS1)c1ccc(-c2ccc(Cl)cc2)o1	OX1R antag-1 56
CCOC(=O)c1c(C)[nH]c(C)c1S(=O)(=O)NCc1ccccc1OCC	OX1R antag-1 62
O=C(COC(=O)c1ccccc1)Nc1ncc([N+](=O)[O-])s1	OX1R antag-1 37
O=C(c1cccc(S(=O)(=O)N2CCN(c3ccccc3)CC2)c1)N1CCCC(C(F)(F)F)C1 (stereo unspecified)	CHO parental Ca 33.8
COc1cc(C(=O)O/N=C2/C=C(C)C(=O)C=C2C)cc(OC)c1OC	none
COc1ccc(-c2cc(-c3nc4ccccn4c3NCc3ccccc3)ccc2OC)cc1	OX1R antag-1 89, OX1R antag-2 96, CHO parental Ca 100
CC(=O)c1cccc(NC(=O)CCS(=O)(=O)c2cccc3nonc23)c1	OX1R antag-1 57.8
O=C(Nc1nccs1)C1CCCN(S(=O)(=O)c2cccc3cccnc23)C1 (stereo unspecified)	OX1R antag-1 43
Cc1nnc(SCC(=O)c2ccc(Cl)cc2)n(N)c1=O	OX1R antag-1 50
O=c1oc2ccccc2c(O)c1CN1CCCCC1	OX1R antag-1 68.0
N#CC1=C(N)NC(SCc2ccc(Br)cc2)=C(C#N)C12CCCCC2	CHO parental Ca 45
NC(=O)C[C@H]1NC(=O)[C@H](CCC(=O)O)NC(=O)c2cc([N+](=O)[O-])cc(I)c2NCCC[C@@H](C(N)=O)NC1=O	none
CC(C)c1ccc(NC(=O)C(c2ccc3c(c2)OCO3)N2CCCCC2)cc1 (stereo unspecified)	none
NC(=O)CSc1nc(-c2ccccc2)nc2ccccc12	none
COCCNC(=O)COC(=O)/C=C/c1cnc2ccccc2n1	OX1R antag-1 48.3
Cc1cc(C)c2c(=O)n(CC(=O)NCCCN3CCN(c4ccccc4F)CC3)sc2n1	CHO parental Ca 44.7
N#C/C(=C\c1ccc(O)cc1)c1nc2ccccc2o1	none
Fc1ccccc1CSc1nnc2ccc(-c3ccncc3)nn12	none
CC(C)(C)C(=O)c1sc2nc(-c3cccs3)cc(C(F)(F)F)c2c1N	none
CCOc1cc(N2CCOCC2)c(OCC)cc1NC(=O)CSc1ncccc1C(=O)O	none
CCOC(=O)c1nn(-c2ccc(F)cc2)c(=O)c(C#N)c1C	OX1R antag-1 54
Cc1ccc(NC(=O)Nc2ccc3c(c2)N(C)C(=O)CS3)cc1C	none
Cc1ccc(C(=O)N(Cc2nnc(-c3ccc(Cl)cc3)o2)C2CC2)o1	none
CC(=O)Nc1ccc(NC(=O)C(NS(=O)(=O)c2cccc3nsnc23)C(C)C)cc1 (stereo unspecified)	OX1R antag-1 55.9
COCCCn1c(O)c(/C=C2\N=C(C#N)C(=Nc3ccc(C)cc3)O2)sc1=S	CHO parental Ca 39.2
Cc1ccc(S(=O)(=O)N/N=C\c2ccc3c(c2)OCO3)c(C)c1	none
COc1ccc(-c2ccc(NC(=O)c3ccc(Br)o3)cc2)nn1	none
CCOc1cccc(N)c1	none
Cc1cc(C(=O)C(C)OC(=O)c2ccc(NC(=O)CC#N)cc2)c(C)n1-c1ccccc1 (stereo unspecified)	none
Cc1sc2ncnc(NCC3CCCO3)c2c1C (stereo unspecified)	none
O=C(COc1ccccc1)Nc1nc2cc3c(cc2s1)OCO3	CHO parental Ca 30.8
O=C1CC[C@@]23CCCN2C(=O)CCCC3C1 (stereo partly specified)	none (no result: OXTR ag, V1R ag counter, OXTR potentiator)
CCN(CC(=O)NCc1cccs1)C(=O)c1ccc(C)o1	none
Cc1cccc(-c2cc(=O)c(C(=O)O)cn2-c2ccc(F)cc2F)c1	OX1R antag-1 58
CN(C)CCOc1ccc(-c2c(-c3ccccc3)sc3ccccc23)cc1	OX1R antag-2 64, CHO parental Ca 49
COCC(C)NC(C(=O)Nc1ccc(Cl)c([N+](=O)[O-])c1)c1ccccc1 (stereo unspecified)	CHO parental Ca 80.6
CC(C)CN(C(=O)CCc1ccccc1Cl)c1c(N)n(Cc2ccccc2)c(=O)[nH]c1=O	none
OC(CNCCc1ccc(C(F)(F)F)cc1)COc1ccc2ccccc2c1 (stereo unspecified)	CHO parental Ca 47.8
O=C(C(=O)N1CCN(c2ccc(F)cc2)CC1)c1cn(CC(=O)N2CCOCC2)c2ccccc12	none
COc1cc(/C=C2\SC(=Nc3ccccc3)N(CCc3c[nH]c4ccccc34)C2=O)ccc1OC(C)C(=O)O (stereo unspecified)	none
FC(F)(F)c1nc2cc3nc4ccccc4[nH]c3cc2n1	OX1R antag-1 53.9
c1ccc(-c2noc(-c3cccc4ccccc34)n2)nc1	OX1R antag-1 66.2
Cc1ccc(NC(=O)CSc2nnnn2C2CCCC2)cc1S(=O)(=O)N1CCOCC1	none
CN(Cc1ccccc1)C(=O)c1ccccc1C(=O)OCC(=O)N(Cc1ccccc1)C(C)(C)C	OX1R antag-1 31.2
O=S(=O)(c1ccccc1)N1CCN(c2ccnc3cc(Cl)ccc23)CC1	CHO parental Ca 88.7
Cc1ccc(NC2=C/C(=N\S(=O)(=O)c3cccs3)c3ccccc3C2=O)c(C)c1	none
CCN1C(=O)/C(=C2/C=CC=CN2C)SC1=S	OX1R antag-1 45.8
COc1ccc(CN2C(=NC(=O)C3CC3)SC3CS(=O)(=O)CC32)cc1OC (stereo unspecified)	none
CC1CC(C)CN(CCCNC(=O)C2CCN(c3ncnc4c3sc3cccc(F)c34)CC2)C1 (stereo unspecified)	OX1R antag-1 55
Cc1ccc(S(=O)(=O)NNC(=S)NC(=O)c2ccc([N+](=O)[O-])cc2)cc1	OX1R antag-1 69.8
O=C(/C=C/c1cccc([N+](=O)[O-])c1)Nc1cc(C(=O)O)cc(C(=O)O)c1	OX1R antag-1 62
C=CCn1ccc(O)c(Cc2ccc(Cl)cc2)c1=O	none
CC(C)=NOc1nc(N(C)C)nc(N2CCOCC2)n1	none
COc1cc(/C=C2\C(=O)N(c3ccccc3)N=C2C)ccc1Oc1ccc([N+](=O)[O-])cc1[N+](=O)[O-]	none

Screening data deposited in PubChem by The Scripps Research Institute Molecular Screening Center.
